Reference: ChEMBL document CHEMBL1153430 (J Med Chem, 2009)
pEC50: −log10 of the molar value.

Tests used:
[1] = Negative inotropic activity in guinea pig left atrium assessed as decrease in atrial tension; assay type: functional, tissue-based; conditions: Cavia porcellus, Cardiac atrium
[2] = Negative inotropic activity in guinea pig left atrium assessed as decrease in atrial tension at 50 uM relative to control; assay type: functional, Cavia porcellus, Cardiac atrium; parameters: scale not given: the % may be the effect or the level left
Aorta [3] = assay: Vasorelaxant activity in potassium-depolarized guinea pig thoracic aorta assessed as inhibition of calcium-induced contraction at 50 uM; assay type: functional, Cavia porcellus; parameters: scale not given: the % may be the effect or the level left
[4] = Negative chronotropic activity in guinea pig spontaneously beating right atrium assessed as decrease in atrial rate at 50 uM relative to control; assay type: functional, Cavia porcellus, Cardiac atrium; parameters: scale not given: the % may be the effect or the level left
In short: (§1)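 Guinea pig isolated atria, compound given at increasing doses. Left atrium driven at 1 Hz: percent decrease in developed tension (inotropy, EC50). Spontaneously beating right atrium: percent decrease in rate (chronotropy, EC30). Probit analysis (Litchfield-Wilcoxon), n = 6-7. Potencies not calculated when maximal effect <50%.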

[5] = Negative inotropic activity in guinea pig left atrium assessed as decrease in atrial tension at 10 uM relative to control; assay type: functional, Cavia porcellus, Cardiac atrium; parameters: scale not given: the % may be the effect or the level left; in short: as §1
Aorta [6] = assay: Vasorelaxant activity in potassium-depolarized guinea pig thoracic aorta assessed as inhibition of calcium-induced contraction; assay type: functional, Cavia porcellus; parameters: scale not given: the % may be the effect or the level left
Heart [7] = assay: Effect on cardiac activity in guinea pig spontaneously beating heart assessed as change in left ventricular pressure at 1 uM relative to control; assay type: functional, Cavia porcellus
In short: (§2)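 Isolated perfused, spontaneously beating guinea pig heart. Readouts: +(dP/dt)max (maximal rate of rise of left ventricular pressure), heart rate from ECG, coronary perfusion pressure, PR interval. Given as percent change from basal at the highest concentration tested (1 µM), mean ± SEM. pEC50 taken from log concentration-response curves, n = 4-6.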

Heart [8] = assay: Effect on cardiac activity in guinea pig spontaneously beating heart assessed as change in coronary perfusion pressure at 1 uM relative to control; assay type: functional, Cavia porcellus; in short: as §2
[9] = Negative chronotropic activity in guinea pig spontaneously beating right atrium assessed as decrease in atrial rate at 10 uM relative to control; assay type: functional, Cavia porcellus, Cardiac atrium; parameters: scale not given: the % may be the effect or the level left; in short: as §1
Heart [10] = assay: Effect on cardiac activity in guinea pig spontaneously beating heart assessed as change in heart rate at 1 uM relative to control; assay type: functional, Cavia porcellus; in short: as §2
Heart [11] = assay: Effect on cardiac activity in guinea pig spontaneously beating heart assessed as change in atrioventricular conduction time at 1 uM relative to control; assay type: functional, Cavia porcellus; in short: as §2
[12] = Negative chronotropic activity in guinea pig spontaneously beating right atrium assessed as decrease in atrial rate at 100 uM relative to control; assay type: functional, Cavia porcellus, Cardiac atrium; parameters: scale not given: the % may be the effect or the level left; in short: as §1
[13] = Negative inotropic activity in guinea pig left atrium assessed as decrease in atrial tension at 1 uM relative to control; assay type: functional, Cavia porcellus, Cardiac atrium; parameters: scale not given: the % may be the effect or the level left
[14] = target: T1, Voltage-gated L-type calcium channel (Rattus norvegicus, UniProt P22002+Q02485+P27732); assay: Inhibition of L-type calcium channel in Wistar rat tail artery smooth muscle cells assessed as blockade of barium[…] current by whole cell patch-clamp assay; conditions: for Activity: rat
In short: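 Single smooth muscle cells isolated from rat tail main artery. Peak barium current through L-type channels [I_Ba(L)] recorded under cumulative concentrations, reported as percent inhibition.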

[15] = Ratio of IC50 for L-type calcium channel in Wistar rat tail artery smooth muscle cells to EC50 for negative inotropic activity in guinea pig left atrium; parameters: species or system Cardiac atrium
[16] = target: T1, Voltage-gated L-type calcium channel; assay: Inhibition of L-type calcium channel in Wistar rat tail artery smooth muscle cells assessed as blockade of barium[…] current at 10 uM by whole cell patch-clamp assay
In short: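 Single smooth muscle cells isolated from rat tail main artery. Peak barium current through L-type channels [I_Ba(L)] recorded under cumulative concentrations, reported as percent inhibition. IC50 from log concentration-response curves, mean ± SEM, n = 4.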

[17] = target: T1, Voltage-gated L-type calcium channel; assay: Displacement of [3H]diltiazem from L-type calcium channel in Sprague-Dawley rat cardiac myocytes by liquid scintillation counting; assay type: cell-based; conditions: for Activity: rat
[18] = Negative inotropic activity in guinea pig left atrium assessed as decrease in atrial tension at 100 uM relative to control; assay type: functional, Cavia porcellus, Cardiac atrium; parameters: scale not given: the % may be the effect or the level left; in short: as §1
Aorta [19] = assay: Vasorelaxant activity in potassium-depolarized guinea pig thoracic aorta assessed as inhibition of calcium-induced contraction at 100 uM; assay type: functional, Cavia porcellus; parameters: scale not given: the % may be the effect or the level left
[20] = Negative inotropic activity in guinea pig left atrium assessed as decrease in atrial tension at 5 uM relative to control; assay type: functional, Cavia porcellus, Cardiac atrium; parameters: scale not given: the % may be the effect or the level left; in short: as §1
[21] = Negative chronotropic activity in guinea pig spontaneously beating right atrium assessed as decrease in atrial rate at 5 uM relative to control; assay type: functional, Cavia porcellus, Cardiac atrium; parameters: scale not given: the % may be the effect or the level left
[22] = Negative chronotropic activity in guinea pig spontaneously beating right atrium assessed as decrease in atrial rate at 1 uM relative to control; assay type: functional, Cavia porcellus, Cardiac atrium; parameters: scale not given: the % may be the effect or the level left

Row | pEC50 [1] | SMILES | Activity [2] [%] | Activity (Aorta [3]) [%] | Activity [4] [%] | Activity [12] [%] | Activity [18] [%] | Activity (Aorta [19]) [%] | further results
1 | 5.66 | CCCS/C=C(/C)n1c(C(=O)c2ccc(Cl)cc2)noc1=O | – | – | 17 | – | 84 | 15 | –
2 | 6.14 | C/C(=C/Sc1sc([N+](=O)[O-])cc1[N+](=O)[O-])n1c(C(=O)c2ccc(Br)cc2)noc1=O | – | 32 | – | – | – | – | Activity [20]: 85%; Activity [9]: 27%
3 | 5.99 | CCCCCCCCCS/C=C(/C)n1c(C(=O)c2ccc(Br)cc2)noc1=O | – | – | – | 3 | 84 | 12 | –
4 | 6.04 | C/C(=C/SCC(C)C)n1c(C(=O)c2ccc(Br)cc2)noc1=O | – | – | – | 16 | 88 | 24 | –
5 | 5.87 | C=CCS/C=C(/C)n1c(C(=O)c2ccc(Cl)cc2)noc1=O | – | – | – | – | 70 | 23 | Activity [21]: 6%
6 | 6.17 | CCCCCCCCCS/C=C(/C)n1c(C(=O)c2ccc(Cl)cc2)noc1=O | – | – | – | 2 | – | 5 | Activity [5]: 84%
7 | 5.89 | C/C(=C/SCc1ccccc1)n1c(C(=O)c2ccc(Br)cc2)noc1=O | 80 | 6 | – | – | – | – | Activity [9]: 31%
8 | 5.68 | CCS/C=C(/C)n1c(C(=O)c2ccc(Cl)cc2)noc1=O | 75 | – | 30 | – | – | 27 | –
9 | 6.39 | CS/C=C(/C)n1c(C(=O)c2ccc(Br)cc2)noc1=O | 95 | – | – | – | – | 10 | IC50 [14]: 25210 nM; Activity [14]: Dose-dependent effect; Activity [13]: <50%; Ratio IC50 [15]: 60; Activity [9]: 2%; Activity [16]: Not Active; Ki [17]: 490 nM; Activity [17]: Dose-dependent effect
10 | 5.88 | CCS/C=C(/C)n1c(C(=O)c2ccc(Br)cc2)noc1=O | – | – | – | 18 | 89 | 43 | –
11 | 5.84 | CS/C=C(/C)n1c(C(=O)c2ccc(Cl)cc2)noc1=O | 71 | 8 | 10 | – | – | – | –
12 | 6.32 | C/C(=C/[S+](C)[O-])n1c(C(=O)c2ccc(Br)cc2)noc1=O (stereo unspecified) | – | – | – | 33 | 89 | 2 | Ki [17]: 23680 nM
13 | 5.89 | C=CCS/C=C(/C)n1c(C(=O)c2ccc(Br)cc2)noc1=O | – | – | 18 | – | 89 | 21 | –
14 | 5.91 | CCCS/C=C(/C)n1c(C(=O)c2ccc(Br)cc2)noc1=O | – | – | – | 10 | 80 | 26 | –
15 | 5.68 | C/C(=C/SCC(C)C)n1c(C(=O)c2ccc(Cl)cc2)noc1=O | – | – | – | 5 | 84 | 6 | –

The remaining lines, values behind:

Row | SMILES | pEC50 [1] | Activity [2] [%] | Activity (Aorta [3]) [%] | Activity [4] [%] | Activity [12] [%] | Activity [18] [%] | Activity (Aorta [19]) [%] | further results
16 | COc1ccc(C2(O)SC=C(C)n3c2noc3=O)cc1 (stereo unspecified) | 6.49 | 97 | 12 | 18 | – | – | – | –
17 | CC1=CSC(O)(c2ccc(Cl)cc2)c2noc(=O)n21 (stereo unspecified) | 6.10 | – | 26 | 18 | – | – | – | Activity [5]: 80%; Activity (Aorta [6]): <30%
18 | CCOC1(c2ccc(Br)cc2)SC=C(C)n2c1noc2=O (stereo unspecified) | 7.40 | 77 | 19 | – | – | – | – | Activity (Heart [7]): -3%; Activity (Heart [8]): -9%; Activity [9]: 5%; Activity (Heart [10]): -14%; Activity (Heart [11]): 32%
19 | CC1=CSC(O)(c2ccccc2)c2noc(=O)n21 (stereo unspecified) | 6.64 | – | 4 | 14 | – | – | – | Activity [5]: 95%
20 | C/C(=C/[S][Ag])n1c(C(=O)c2ccc(Cl)cc2)noc1=O | – | – | 4 | – | 7 | – | – | Activity [13]: 49%; Activity (Aorta [6]): <30%
21 | CC1=CSC(O)(c2ccc(Br)cc2)c2noc(=O)n21 (stereo unspecified) | 6.49 | 97 | 12 | 18 | – | – | – | IC50 [14]: 33360 nM; Activity [14]: Dose-dependent effect; Ratio IC50 [15]: 100; Activity [16]: Not Active; Ki [17]: 290 nM; Activity [17]: Dose-dependent effect; Activity (Aorta [6]): <30%
22 | C/C(=C/[S+](C)[O-])n1c(C(=O)c2ccc(Cl)cc2)noc1=O (stereo unspecified) | 6.68 | 71 | – | – | 4 | – | 7 | –
23 | C/C(=C/S(C)(=O)=O)n1c(C(=O)c2ccc(Cl)cc2)noc1=O | 5.95 | – | – | – | 7 | 72 | 13 | –
24 | C/C(=C/[S][Ag])n1c(C(=O)c2ccc(Br)cc2)coc1=O | – | – | – | – | – | – | 26 | Activity (Heart [7]): 0%; Activity [13]: 32%; Activity (Heart [8]): -3%; Activity [22]: 18%; Activity (Heart [10]): -4%; Activity (Heart [11]): 30%; Activity (Aorta [6]): <30%
25 | C/C(=C/SCc1ccccc1)n1c(C(=O)c2ccc(Cl)cc2)noc1=O | 5.81 | – | – | – | 5 | 78 | 33 | –
26 | C/C(=C/Sc1sc([N+](=O)[O-])cc1[N+](=O)[O-])n1c(C(=O)c2ccc(Cl)cc2)noc1=O | 5.85 | 67 | 35 | 15 | – | – | – | –
27 | C/C(=C/SS/C=C(/C)n1c(C(=O)c2ccc(Br)cc2)noc1=O)n1c(C(=O)c2ccc(Br)cc2)noc1=O | 5.77 | – | – | – | 9 | 73 | 5 | Ki [17]: 200 nM
28 | CCOC1(c2ccc(Cl)cc2)SC=C(C)n2c1noc2=O (stereo unspecified) | 6.57 | – | 28 | 16 | – | – | – | Activity [20]: 53%
29 | C/C(=C/SS/C=C(/C)n1c(C(=O)c2ccc(Cl)cc2)noc1=O)n1c(C(=O)c2ccc(Cl)cc2)noc1=O | 5.36 | – | – | – | 4 | 72 | 6 | –
